# OX1R antag-1 – antagonists of human orexin 1 receptor. O43613. AID 434989. CHO/OX1R cells, Fluo-8 calcium fluorescence, orexin A. inhibition, % at 5 µM. actives 0.43% (n = 330,000);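 active means inhibition above its plate's threshold, mean inhibition of all tested compounds on the plate plus 3 SD, cut at about 37% in these data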
# CHO parental Ca – counter-screen for OX1R antagonists: effect in parental CHO cells. actives 0.63% (n = 330,000). inhibition, % at 5.6 µM. parental CHO-K1, ATP-induced calcium, Fluo-8 fluorescence;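 active means inhibition above that plate's mean sample inhibition plus 3 SD, cut at about 26% in these data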
#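 Assay system – parental CHO cells · Reagent – ATP stimulus · Detection – intracellular calcium via Fluo-8 no-wash fluorescent dye · Evaluation – percent inhibition of ATP-evoked calcium rise, normalized to controls · Controls – ATP wells versus no-ATP DMSO wells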
# OX1R antag-2 – OX1R (human) antagonism | OX1R-expressing cells, FRET antagonist read-out | inhibition, % at 6.6 µM | O43613 | actives 1.8% (n = 330,000); in the data active means inhibition mostly above about 38%, no sharp cut-off; inactive means mostly below about 40%
# GPR7 antag – antagonists of human GPR7 (neuropeptides B/W receptor 1); AID 1861; GPR7-expressing cells, fluorescence antagonist assay; inhibition, % at 4.4 µM; actives 1.1% (n = 290,000); P48145; in the data active means inhibition above about 16%, passing the limit was not always enough;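 further: cells stimulated with the agonist NPW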
# Target sequence (P48145 whole entry, looked up): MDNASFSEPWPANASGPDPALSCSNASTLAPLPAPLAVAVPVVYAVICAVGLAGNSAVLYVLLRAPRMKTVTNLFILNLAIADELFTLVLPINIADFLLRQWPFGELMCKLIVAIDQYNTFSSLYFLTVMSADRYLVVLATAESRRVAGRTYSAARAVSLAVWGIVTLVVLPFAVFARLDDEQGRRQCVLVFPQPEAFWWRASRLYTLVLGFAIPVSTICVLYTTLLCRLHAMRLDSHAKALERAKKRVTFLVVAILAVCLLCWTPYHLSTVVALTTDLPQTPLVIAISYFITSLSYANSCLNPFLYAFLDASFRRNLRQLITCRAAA
# GalR3 antagonist – blocks the human galanin receptor 3. O60755. HEK293 GalR3-CNG cAMP membrane potential fluorescence; galR3 body fused to GalR1 C-terminus. inhibition, % at 3 µM. actives 0.44% (n = 360,000);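 active means inhibition above the screen-wide average plus 3 SD, cut at about 13% in these data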;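 further: forskolin and galanin both at EC90 stimulate the cells; cAMP rise reported by CNG channel membrane potential dye signal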
# Target sequence (O60755 1-299 limits assumed): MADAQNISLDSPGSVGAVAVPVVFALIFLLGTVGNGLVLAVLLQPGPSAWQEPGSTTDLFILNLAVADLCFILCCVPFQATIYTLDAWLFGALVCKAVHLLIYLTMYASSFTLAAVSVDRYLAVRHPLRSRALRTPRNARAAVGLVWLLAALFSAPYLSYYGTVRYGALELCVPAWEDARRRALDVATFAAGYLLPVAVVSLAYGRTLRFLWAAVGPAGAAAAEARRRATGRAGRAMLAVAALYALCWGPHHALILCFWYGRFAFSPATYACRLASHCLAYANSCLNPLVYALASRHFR
# Numbers stand for hits; - = inactive; . = not tested or not shown. Rows were chosen to be rich in hits. Some 3.1% of all compounds tested hit in one or more screens of this group.
SMILES,OX1R antag-1,CHO parental Ca,OX1R antag-2,GPR7 antag,GalR3 antagonist
Cc1nn2c(-c3ccccc3)nnc2c2ccccc12,-,-,64,-,-
c1ccc(-c2nc3nonc3nc2-c2ccccc2)cc1,-,-,39.8,-,-
Cc1ccc([C@H]2C[C@H](O)[C@@H](n3cc(-c4ccc(F)cc4)nn3)CN2C(=O)C2CCCCC2)cc1,.,.,.,.,-
CCCCc1c(Cc2cccc(F)c2)ncn1CCc1ccccc1OC,.,.,.,.,-
O=C1Nc2cnc(Cl)nc2Nc2ccc(Cl)cc21,.,.,.,.,-
CN(C)CCCNS(=O)(=O)c1cc(Cl)ccc1Cl,-,-,-,-,-
O=c1[nH]c(/C=C/c2cccnc2)c([N+](=O)[O-])c(=O)[nH]1,-,-,-,-,-
O=C(Nc1ccc(Cc2ccncc2)cc1)c1ccc(Cl)c([N+](=O)[O-])c1,76.8,82.9,128.0,-,-
COc1ccc(C=C2SC(=O)NC2=O)cc1OC,.,.,.,.,-
O=C(CN1C(=O)NC2(CCCC2)C1=O)NCCN1C(=O)S/C(=C\c2ccccc2F)C1=O,-,-,51.1,.,-
CC(C)(C)NC(=O)C1C(c2ccccc2)=Nc2ccccc2N1C(=O)c1ccc(C(F)(F)F)cc1 (centres undefined),.,.,.,.,-
CC(=O)Nc1cc(OC(C)=O)c2nonc2c1OC(C)=O,-,-,85,-,-
O=C(NC(N1CCOCC1)C(Cl)(Cl)Cl)c1ccccc1Cl (centres undefined),-,-,-,-,-
CN(C)CCCNC(=O)c1ccc(Cl)c(S(=O)(=O)N2CCCCCC2)c1,-,-,-,.,-
Cc1cc(/C=C2\C(=N)N3N=C(C(C)C)SC3=NC2=O)c(C)n1Cc1ccccc1,102,65,-,-,-
CCOc1ccccc1NC(=O)C1CCCCN1S(=O)(=O)c1ccc(F)cc1 (centres undefined),-,-,53,-,-
O=C(CSc1cn(CCNC(=O)c2ccccc2)c2ccccc12)NCc1ccco1,-,-,41.5,-,.
OCC1(Cc2ccccc2)CCN(Cc2ccc(C(F)(F)F)cc2)CC1,-,-,-,-,-
CC1(C(=O)NS(=O)(=O)C2CC2)CCN(C(=O)c2ccccc2OC(F)(F)F)C1 (centres undefined),.,.,.,.,-
CS(=O)(=O)c1ncc(Cl)c(C(=O)Nc2ccc(N3CCOCC3)cc2)n1,-,-,-,-,.
CCc1nc2ccc(C(=O)N3CCN(S(=O)(=O)CC)CC3)cn2c1N(CC)C(=O)NCCc1ccccc1,.,.,.,.,-
COc1cc(/C=C(/C#N)C(=O)Nc2ccccc2)ccc1OCc1ccc(C(=O)O)cc1,-,-,-,-,-
CSc1cccc(NC(=S)NN/C(=N/S(=O)(=O)c2ccccc2)N2CCCC2)c1,.,.,.,.,-
CC(C)(C)c1cc(NCc2ccccn2)n2ncc(-c3ccc(Cl)cc3)c2n1,-,-,-,-,-
Cc1nn2c(-c3cccc(NC(=O)c4ccco4)c3)nnc2c2ccccc12,-,-,-,-,-
SMILES,OX1R antag-1,CHO parental Ca,OX1R antag-2,GPR7 antag,GalR3 antagonist
CCc1nnc(N/N=C/c2ccc(N3CCC(C)CC3)c([N+](=O)[O-])c2)n1N,-,-,60,-,-
Cc1nc2ccc(NS(=O)(=O)c3ccc4c(c3)OCCO4)cc2s1,44.9,-,-,-,102.5
Cn1nc(C(F)(F)F)c(-c2ccc(F)cc2)c1NC(=O)c1ccco1,-,-,-,-,-
O=C(CSc1nnc2ccccn12)NC(=O)c1cccc([N+](=O)[O-])c1,-,-,43.2,.,-
COc1ccc(Nc2ccc(N3C(=O)CCCC3=O)cc2[N+](=O)[O-])cc1OC,-,-,-,-,-
CCCCNC(=O)C1CCN(S(=O)(=O)c2ccc3c(c2)CC(C)N3C(=O)C2CC2)CC1 (centres undefined),-,-,-,-,-
Cc1cccc(Cn2cc(SCC(=O)Nc3nccs3)c3ccccc32)c1,-,-,34.2,-,.
Nc1nc(N)nc(-c2ccccc2)n1,-,-,-,-,-
O=C(NC1CCCCC1)C(c1ccco1)N(Cc1cccs1)C(=O)Cn1nnc2ccccc21 (centres undefined),-,-,-,21.6,-
O=C(CSc1nc2ncc(Cl)cc2[nH]1)Nc1cccc(F)c1,-,-,47.1,-,-
CC(=O)Nc1ccc(S(=O)(=O)N(C)CC(=O)Nc2ccc(Br)cc2F)cc1,-,67,-,.,-
Cc1cc2nn(-c3cccc4ccccc34)nc2cc1NC(=O)c1cccs1,-,-,56.9,-,-
COc1cccc(NC(=O)CN(C)C(=O)c2ccccc2Sc2ccccc2C#N)c1,-,-,38.8,.,-
Nc1ccc(-c2nc3ccc(N)cc3[nH]2)cc1,-,-,-,-,-
Cc1ccc2n(n1)c(=O)c(Cc1ccccc1)c([O-])[n+]2-c1ccccc1,-,-,48,-,-
COc1ccc(NC(=O)N(C)[C@H]2C[C@H]3c4[nH]c5ccccc5c4CCN3C(=O)[C@H]2CO)cc1,.,.,.,.,-
CCOc1cc(C)c(S(=O)(=O)NC2CC(C)(C)NC(C)(C)C2)cc1C,-,-,-,-,-
NC1=C(Br)C(=O)c2ccccc2C1=O,-,-,72,-,-
COC(=O)c1ccc(CNC(=O)c2ccccc2C(=O)NCC2(CBr)OCCO2)cc1,.,.,.,.,-
COC(=O)CNC(c1ccccc1)c1cc(C)ccc1NC(=O)c1cccc(Cl)c1 (centres undefined),-,-,-,24,-
O=C(NCC1CCCN1S(=O)(=O)c1ccccc1)c1cccc(Cl)c1 (centres undefined),-,-,60,.,-
CN1/C(=C\C(=O)c2ccco2)C(C)(C)c2ccccc21,-,70.9,-,-,-
CN(CC(=O)Nc1ccncc1)S(=O)(=O)c1ccc(Br)cc1,-,-,-,-,-
OC(c1cc(-c2ccc(Cl)cc2)nc2ccccc12)C1CCCCN1 (centres undefined),-,-,-,62.9,-
CCc1nc(N2CCN(C(=O)c3ccco3)CC2)c2oc3ccccc3c2n1,-,-,51,-,-
SMILES,OX1R antag-1,CHO parental Ca,OX1R antag-2,GPR7 antag,GalR3 antagonist
CCOC(=O)c1ccc(S(=O)(=O)N2CCC(C(=O)OCC)CC2)cc1,-,-,-,-,-
Cn1nnnc1Sc1ncnc2scc(-c3ccc([N+](=O)[O-])cc3)c12,-,-,39.3,.,-
COc1ccccc1-c1nnc(-c2ccc(N3CCOCC3)cc2)o1,-,-,75,-,-
CC(=O)c1cccc(N(C(=O)c2ccccn2)C(C(=O)NC2CCCCC2)c2ccccc2)c1 (centres undefined),-,-,-,-,-
COc1ccc(NC(=O)CCCSc2nc(-c3ccco3)cc(C(F)(F)F)n2)cc1OC,-,-,66,-,-
COc1ccc(NC(=O)c2cc(-c3ccc(C)c(C)c3O)n[nH]2)cc1Cl,-,-,50,-,-

# High-throughput results: PubChem, The Scripps Research Institute Molecular Screening Center
